# Source: ChEMBL document CHEMBL1152495, “Synthesis and antimicrobial studies of novel methylene bridged benzisoxazolyl imidazo[2,1-b][1,3,4]thiadiazole derivatives” (2009)
# Test system: Staphylococcus aureus
# Test: Antibacterial activity against Staphylococcus aureus ATCC 25923 at 100 ug/ml after 24 hrs by agar well diffusion method
# Type: functional
# Conditions: ATCC 25923, 24 h, read-out: IZ
# Method in brief: (§1)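 Agar well diffusion on Mueller Hinton agar (20 mL per dish), seeded homogeneously with liquid bacterial culture by spread plating. Samples loaded directly into wells, dimethylformamide as solvent control, ampicillin as reference drug. Plates incubated at 37 °C for 24 h. All determinations done in triplicate.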
row,Compound,zone of inhibition at 100 µg/mL [mm]
1,O=Nc1c(-c2ccc([N+](=O)[O-])cc2)nc2sc(Cc3noc4ccccc34)nn12,12
2,N#CSc1c(-c2ccc(Cl)cc2)nc2sc(Cc3noc4ccccc34)nn12,18
3,Brc1c(-c2ccccc2)nc2sc(Cc3noc4ccccc34)nn12,18
4,O=Nc1c(-c2ccc(Br)cc2)nc2sc(Cc3noc4ccccc34)nn12,16
5,N#CSc1c(-c2cc3ccccc3oc2=O)nc2sc(Cc3noc4ccccc34)nn12,14
6,c1ccc(-c2cn3nc(Cc4noc5ccccc45)sc3n2)cc1,16

# Test system: Bacillus subtilis
# Test: Antibacterial activity against Bacillus subtilis ATCC 6633 at 100 ug/ml after 24 hrs by agar well diffusion method
# Type: functional
# Conditions: ATCC 6633, 24 h, read-out: IZ
# Method in brief: as §1
row,Compound,zone of inhibition at 100 µg/mL [mm]
1,O=Nc1c(-c2ccc([N+](=O)[O-])cc2)nc2sc(Cc3noc4ccccc34)nn12,14
2,N#CSc1c(-c2ccc(Cl)cc2)nc2sc(Cc3noc4ccccc34)nn12,17
3,Brc1c(-c2ccccc2)nc2sc(Cc3noc4ccccc34)nn12,12
4,O=Nc1c(-c2ccc(Br)cc2)nc2sc(Cc3noc4ccccc34)nn12,12
5,N#CSc1c(-c2cc3ccccc3oc2=O)nc2sc(Cc3noc4ccccc34)nn12,15
6,c1ccc(-c2cn3nc(Cc4noc5ccccc45)sc3n2)cc1,11

# Test system: Escherichia coli
# Test: Antibacterial activity against Escherichia coli ATCC 35218 at 100 ug/ml after 24 hrs by agar well diffusion method
# Type: functional
# Conditions: ATCC 35218, 24 h, read-out: IZ
# Method in brief: as §1
row,Compound,zone of inhibition at 100 µg/mL [mm]
1,O=Nc1c(-c2ccc([N+](=O)[O-])cc2)nc2sc(Cc3noc4ccccc34)nn12,9
2,N#CSc1c(-c2ccc(Cl)cc2)nc2sc(Cc3noc4ccccc34)nn12,16
3,Brc1c(-c2ccccc2)nc2sc(Cc3noc4ccccc34)nn12,11
4,O=Nc1c(-c2ccc(Br)cc2)nc2sc(Cc3noc4ccccc34)nn12,14
5,N#CSc1c(-c2cc3ccccc3oc2=O)nc2sc(Cc3noc4ccccc34)nn12,14
6,c1ccc(-c2cn3nc(Cc4noc5ccccc45)sc3n2)cc1,9

# Test system: Pseudomonas aeruginosa
# Test: Antibacterial activity against Pseudomonas aeruginosa ATCC 10145 at 100 ug/ml after 24 hrs by agar well diffusion method
# Type: functional
# Conditions: ATCC 10145, 24 h, read-out: IZ
# Method in brief: as §1
row,Compound,zone of inhibition at 100 µg/mL [mm]
1,O=Nc1c(-c2ccc([N+](=O)[O-])cc2)nc2sc(Cc3noc4ccccc34)nn12,11
2,N#CSc1c(-c2ccc(Cl)cc2)nc2sc(Cc3noc4ccccc34)nn12,19
3,Brc1c(-c2ccccc2)nc2sc(Cc3noc4ccccc34)nn12,16
4,O=Nc1c(-c2ccc(Br)cc2)nc2sc(Cc3noc4ccccc34)nn12,12
5,N#CSc1c(-c2cc3ccccc3oc2=O)nc2sc(Cc3noc4ccccc34)nn12,16
6,c1ccc(-c2cn3nc(Cc4noc5ccccc45)sc3n2)cc1,9

# Test system: Candida albicans
# Test: Antifungal activity against Candida albicans at 100 ug/ml after 72 hrs by agar well diffusion method
# Type: functional
# Conditions: read-out: IZ
# Method in brief: (§2)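 Fungi grown on Potato Dextrose Agar (20 mL per dish), seeded homogeneously with liquid culture by spread plating. Samples loaded directly into agar wells, with dimethylformamide as solvent control and clotrimazole as reference drug. Plates incubated at 25 °C for 72 h, triplicate determinations.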
row,Compound,zone of inhibition at 100 µg/mL [mm]
1,O=Nc1c(-c2ccc([N+](=O)[O-])cc2)nc2sc(Cc3noc4ccccc34)nn12,17
2,N#CSc1c(-c2ccc(Cl)cc2)nc2sc(Cc3noc4ccccc34)nn12,15
3,Brc1c(-c2ccccc2)nc2sc(Cc3noc4ccccc34)nn12,14
4,O=Nc1c(-c2ccc(Br)cc2)nc2sc(Cc3noc4ccccc34)nn12,17
5,N#CSc1c(-c2cc3ccccc3oc2=O)nc2sc(Cc3noc4ccccc34)nn12,12
6,c1ccc(-c2cn3nc(Cc4noc5ccccc45)sc3n2)cc1,12

# Test system: Aspergillus fumigatus
# Test: Antifungal activity against Aspergillus fumigatus at 100 ug/ml after 72 hrs by agar well diffusion method
# Type: functional
# Conditions: read-out: IZ
# Method in brief: as §2
row,Compound,zone of inhibition at 100 µg/mL [mm]
1,O=Nc1c(-c2ccc([N+](=O)[O-])cc2)nc2sc(Cc3noc4ccccc34)nn12,11
2,N#CSc1c(-c2ccc(Cl)cc2)nc2sc(Cc3noc4ccccc34)nn12,11
3,Brc1c(-c2ccccc2)nc2sc(Cc3noc4ccccc34)nn12,12
4,O=Nc1c(-c2ccc(Br)cc2)nc2sc(Cc3noc4ccccc34)nn12,15
5,N#CSc1c(-c2cc3ccccc3oc2=O)nc2sc(Cc3noc4ccccc34)nn12,19
6,c1ccc(-c2cn3nc(Cc4noc5ccccc45)sc3n2)cc1,19

# Test system: Staphylococcus aureus
# Test: Antibacterial activity against Staphylococcus aureus ATCC 25923 after 24 hrs by agar well diffusion method
# Type: functional
# Conditions: ATCC 25923, 24 h
# Method in brief: as §1
row,Compound,MIC [µg/mL]
1,O=Nc1c(-c2ccc([N+](=O)[O-])cc2)nc2sc(Cc3noc4ccccc34)nn12,1.5
2,N#CSc1c(-c2ccc(Cl)cc2)nc2sc(Cc3noc4ccccc34)nn12,1
3,Brc1c(-c2ccccc2)nc2sc(Cc3noc4ccccc34)nn12,1
4,O=Nc1c(-c2ccc(Br)cc2)nc2sc(Cc3noc4ccccc34)nn12,1
5,N#CSc1c(-c2cc3ccccc3oc2=O)nc2sc(Cc3noc4ccccc34)nn12,1.5
6,c1ccc(-c2cn3nc(Cc4noc5ccccc45)sc3n2)cc1,1

# Test system: Bacillus subtilis
# Test: Antibacterial activity against Bacillus subtilis ATCC 6633 after 24 hrs by agar well diffusion method
# Type: functional
# Conditions: ATCC 6633, 24 h
# Method in brief: as §1
row,Compound,MIC [µg/mL]
1,O=Nc1c(-c2ccc([N+](=O)[O-])cc2)nc2sc(Cc3noc4ccccc34)nn12,1.5
2,N#CSc1c(-c2ccc(Cl)cc2)nc2sc(Cc3noc4ccccc34)nn12,1
3,Brc1c(-c2ccccc2)nc2sc(Cc3noc4ccccc34)nn12,2.5
4,O=Nc1c(-c2ccc(Br)cc2)nc2sc(Cc3noc4ccccc34)nn12,2.5
5,N#CSc1c(-c2cc3ccccc3oc2=O)nc2sc(Cc3noc4ccccc34)nn12,1
6,c1ccc(-c2cn3nc(Cc4noc5ccccc45)sc3n2)cc1,2

# Test system: Escherichia coli
# Test: Antibacterial activity against Escherichia coli ATCC 35218 after 24 hrs by agar well diffusion method
# Type: functional
# Conditions: ATCC 35218, 24 h
# Method in brief: as §1
row,Compound,MIC [µg/mL]
1,O=Nc1c(-c2ccc([N+](=O)[O-])cc2)nc2sc(Cc3noc4ccccc34)nn12,3.5
2,N#CSc1c(-c2ccc(Cl)cc2)nc2sc(Cc3noc4ccccc34)nn12,2
3,Brc1c(-c2ccccc2)nc2sc(Cc3noc4ccccc34)nn12,3
4,O=Nc1c(-c2ccc(Br)cc2)nc2sc(Cc3noc4ccccc34)nn12,2
5,N#CSc1c(-c2cc3ccccc3oc2=O)nc2sc(Cc3noc4ccccc34)nn12,3.5
6,c1ccc(-c2cn3nc(Cc4noc5ccccc45)sc3n2)cc1,3.5

# Test system: Pseudomonas aeruginosa
# Test: Antibacterial activity against Pseudomonas aeruginosa ATCC 10145 after 24 hrs by agar well diffusion method
# Type: functional
# Conditions: ATCC 10145, 24 h
# Method in brief: as §1
row,Compound,MIC [µg/mL]
1,O=Nc1c(-c2ccc([N+](=O)[O-])cc2)nc2sc(Cc3noc4ccccc34)nn12,3
2,N#CSc1c(-c2ccc(Cl)cc2)nc2sc(Cc3noc4ccccc34)nn12,1.5
3,Brc1c(-c2ccccc2)nc2sc(Cc3noc4ccccc34)nn12,2
4,O=Nc1c(-c2ccc(Br)cc2)nc2sc(Cc3noc4ccccc34)nn12,3
5,N#CSc1c(-c2cc3ccccc3oc2=O)nc2sc(Cc3noc4ccccc34)nn12,2
6,c1ccc(-c2cn3nc(Cc4noc5ccccc45)sc3n2)cc1,3.5

# Test system: Candida albicans
# Test: Antifungal activity against Candida albicans after 72 hrs by agar well diffusion method
# Type: functional
# Conditions: not given
# Method in brief: as §2
row,Compound,MIC [µg/mL]
1,O=Nc1c(-c2ccc([N+](=O)[O-])cc2)nc2sc(Cc3noc4ccccc34)nn12,2.5
2,N#CSc1c(-c2ccc(Cl)cc2)nc2sc(Cc3noc4ccccc34)nn12,3
3,Brc1c(-c2ccccc2)nc2sc(Cc3noc4ccccc34)nn12,3
4,O=Nc1c(-c2ccc(Br)cc2)nc2sc(Cc3noc4ccccc34)nn12,2.5
5,N#CSc1c(-c2cc3ccccc3oc2=O)nc2sc(Cc3noc4ccccc34)nn12,3.5
6,c1ccc(-c2cn3nc(Cc4noc5ccccc45)sc3n2)cc1,3.5

# Test system: Aspergillus fumigatus
# Test: Antifungal activity against Aspergillus fumigatus after 72 hrs by agar well diffusion method
# Type: functional
# Conditions: not given
# Method in brief: as §2
row,Compound,MIC [µg/mL]
1,O=Nc1c(-c2ccc([N+](=O)[O-])cc2)nc2sc(Cc3noc4ccccc34)nn12,4
2,N#CSc1c(-c2ccc(Cl)cc2)nc2sc(Cc3noc4ccccc34)nn12,4
3,Brc1c(-c2ccccc2)nc2sc(Cc3noc4ccccc34)nn12,3.5
4,O=Nc1c(-c2ccc(Br)cc2)nc2sc(Cc3noc4ccccc34)nn12,2.5
5,N#CSc1c(-c2cc3ccccc3oc2=O)nc2sc(Cc3noc4ccccc34)nn12,2
6,c1ccc(-c2cn3nc(Cc4noc5ccccc45)sc3n2)cc1,2
